# Source: PubChem (several laboratories)
# Most compounds without a hit are left out; they make up all but 2.6% or so of the library.
# ARFGAP1 inhibitor: inhibitors of rat ARFGAP1. hit rate 0.26% among 360,000. Arfgap1-stimulated ARF1 GTP hydrolysis, GDP FP detection. inhibition, % at 16.5 µM;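 active = inhibition above a per-plate limit, mean inhibition of low control wells plus 3 SD, cut at about 25% in these data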;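 also: 0% = DMSO wells with enzyme and 100% = wells lacking Arfgap1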
# Target sequence (Q62848 1-136 limits assumed): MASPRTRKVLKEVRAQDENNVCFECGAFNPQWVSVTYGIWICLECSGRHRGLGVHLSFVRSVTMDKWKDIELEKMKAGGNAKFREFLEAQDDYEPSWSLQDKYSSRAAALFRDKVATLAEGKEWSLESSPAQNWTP
#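 Material: rat Arfgap1 catalytic domain, aa 1-136; also added: human ARF1(Δ1-17)-GTP substrate; compound dosing: one concentration, 16.5 µM, DMSO 1.26%; incubation: GTP hydrolysis reaction 2 h at 25 °C; measured by: Tracer-displacement fluorescence polarization with EDTA stop, 620/688 nm; evaluation: % inhibition from polarization; repeats: one replicate per compound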
# esBAF inh: blocks esBAF chromatin remodeling in mouse ES cells; Bmi1-luciferase knock-in reporter, 24 h; 100% = twice the neutral-well signal; reporter increase, % at 12.5 µM; hit rate 2% among 350,000; AID 602393; in the data active = activation above about 40%; inconclusive = no clear call, values can overlap the other calls;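 also: 0% = median of the plate's neutral control wells and 100% = double that signal; a rise in the Bmi1 reporter signal indicates esBAF inhibition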
# ASAP1 inh: inhibitors of human ASAP1 ArfGAP activity. hit rate 0.19% among 360,000. AID 624377. ASAP1-stimulated ARF1 GTP hydrolysis, GDP FP detection. Q9ULH1. inhibition, % at 16.5 µM; in the data active = inhibition above about 25%;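 also: 0% = vehicle with enzyme and substrate and 100% = no enzyme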
# Target sequence (Q9ULH1 325-724 limits assumed): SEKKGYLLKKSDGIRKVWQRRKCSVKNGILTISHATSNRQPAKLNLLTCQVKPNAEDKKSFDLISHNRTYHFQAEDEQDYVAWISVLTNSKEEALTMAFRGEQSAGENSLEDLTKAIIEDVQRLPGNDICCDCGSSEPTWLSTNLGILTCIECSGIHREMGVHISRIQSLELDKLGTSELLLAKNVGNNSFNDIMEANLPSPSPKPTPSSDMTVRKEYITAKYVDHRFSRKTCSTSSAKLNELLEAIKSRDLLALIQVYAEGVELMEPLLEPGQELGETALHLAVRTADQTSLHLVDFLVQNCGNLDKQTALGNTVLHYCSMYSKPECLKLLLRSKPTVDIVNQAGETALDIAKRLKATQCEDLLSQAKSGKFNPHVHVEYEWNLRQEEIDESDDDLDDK
# SMARCA2 activ: increases SMARCA2 function in MMTV reporter cells; activation, % at 9.1 µM; AID 652017; MG213 cells, MMTV-luciferase reporter, dexamethasone, overnight; hit rate 1% among 370,000; in the data active = activation above about 7.8%;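 also: 0% = vehicle wells and 100% = reference activator wells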
# SMARCA2 conf: SMARCA2 activation, confirmation screen; activation, % at 9.1 µM; MG213 cells, MMTV-luciferase with dexamethasone, luminescence, overnight; MG213 cells expressing E1A, Rb sequestered; DMSO wells 0%, reference activator 100%; hit rate 30% among 3,500; shares compounds with SMARCA2 activ;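 active = activation above its plate's cutoff, the mean activation of tested wells plus 3 SD, cut at about 7.9% in these data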
# GAL4-VP16 Luc: activates GAL4-VP16 luciferase, flagging SMARCA2 activator hits. shares compounds with SMARCA2 activ. HEK293 GAL4-VP16 pG5luc reporter, luciferase luminescence; scaled: DMSO wells 0%, SAHA wells 100%. activation, % at 9.1 µM. hit rate 41% among 3,500. AID 686939;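 active = activation above the solvent-only control well mean plus 3 SD, averaged across control plates, cut at about 5.2% in these data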
# Starred values were filed as active, the others as inactive; ? = inconclusive; . = no result shown.
SMILES,ARFGAP1 inhibitor,esBAF inh,ASAP1 inh,SMARCA2 activ,SMARCA2 conf,GAL4-VP16 Luc
O=C(O)C[C@@H]1CC[C@@H](NC(=O)c2ccncc2)[C@H](CO)O1,.,0,.,.,.,.
O=C(C[C@H]1C[C@H]2c3cc(NC(=O)NC4CCCCC4)ccc3O[C@H]2[C@@H](CO)O1)NCC(F)(F)F,.,-3,.,.,.,.
Cc1ccc2c(c1)sc[n+]2Cc1ccccc1,4,54*,0,10*,4,7.8*
COc1ccc(S(=O)(=O)N[C@@H]2CC[C@@H](CCNC(=O)CN3CCOCC3)O[C@H]2CO)cc1,.,-1,.,.,.,.
CCOC(=O)c1cc2sccc2n1CC(=O)C(C)(C)C,-2,.,-2,10*,-4,1
O=C(CC(C(=O)O)c1ccccc1)c1cccs1 (stereo not drawn),-5,.,-7,6,.,.
CN(c1ccccc1)S(=O)(=O)c1cccc(NC(=O)c2cc3ccccc3oc2=O)c1,11,54*,2,12*,-1,6.3*
NC(=S)N/N=C/c1cn(-c2ccccc2)nc1-c1cccnc1,14,.,-4,8.2*,0,4
CC1CN(S(=O)(=O)c2cccc(C(=O)NN3CCN(C)CC3)c2)CC(C)O1 (stereo not drawn),0,-5,-2,9.1*,1,1
C[C@H]1CN([C@@H](C)CO)C(=O)c2cccc(NS(=O)(=O)c3ccc(Cl)cc3)c2O[C@@H]1CN(C)C(=O)Nc1ccc2c(c1)OCO2,.,2,.,.,.,.
C[C@@H]1CN([C@@H](C)CO)C(=O)c2cc(NC(=O)NC3CCCCC3)ccc2O[C@@H]1CN(C)Cc1ccc(C(=O)O)cc1,.,1,.,.,.,.
COc1ccccc1CNC(=O)C[C@H]1CC[C@H]2[C@@H](COc3ccc(NC(=O)c4ccno4)cc3C(=O)N2C)O1,.,4,.,.,.,.
C[C@@H]1CCCCO[C@H](CN(C)S(=O)(=O)c2cccs2)[C@H](C)CN([C@@H](C)CO)C(=O)c2cc(NC(=O)CCCN(C)C)ccc2O1,.,10,.,.,.,.
COCc1ccc(C(=O)N(C)CC2CCCN(CCc3ccc(Cl)cc3)C2)o1 (stereo not drawn),8,-2,-5,-1,.,.
CO[C@@H]1CN(C)C(=O)c2cc(NS(=O)(=O)c3cccc(F)c3)ccc2OC[C@@H](C)N(Cc2cc(F)ccc2F)C[C@@H]1C,.,-1,.,.,.,.
O=C(NC(=S)Nc1cccc(O)c1)c1ccco1,-3,15,-3,9.1*,6,7.6*
CC(=Nc1cccc(O)c1)c1sc2ccccc2c1O,4,82*,0,14*,8.1*,13*
COc1ccccc1C#Cc1cnc2c(c1)C(=O)N([C@@H](C)CO)C[C@H](C)[C@@H](CN(C)C(=O)c1ccc3c(c1)OCO3)O2,.,1,.,.,.,.
Cc1cccn2cc(-c3cccc(NC(=O)c4cccs4)c3)nc12,4,.,3,9.4*,6,2
CC(C)C(=O)N=c1sc2cccc(F)c2n1C,6,2,0,7,.,.
Cc1c(C(=O)N2CCCC(C(F)(F)F)C2)oc2ccccc12 (stereo not drawn),9,8,-4,-1,.,.
O=c1oc(-c2ccc(O)c(O)c2)cc2cccc(O)c12,21,64*,-9,8.5*,8.1*,13*
CC1(C)Cc2c(sc(NC(=O)c3ccc4ncsc4c3)c2C(N)=O)C(C)(C)N1,4,.,10,8.5*,13*,8.0*
COc1ccc(NC(=O)C[C@H]2C(=O)N(C3CCCCC3)C[C@@H]2CSC)cc1,-7,2,-11,8.3*,-2,1
Cc1ccc(CCN=c2c([N+](=O)[O-])nn(-c3ccccc3)n2O)cc1,3,.,2,-2,.,.
SMILES,ARFGAP1 inhibitor,esBAF inh,ASAP1 inh,SMARCA2 activ,SMARCA2 conf,GAL4-VP16 Luc
COc1ccc(OC)c(-n2nnnc2SCC(=O)Nc2ccc(C(=O)N3CCCCC3)cc2)c1,7,5,3,-3,.,.
COc1ccc(/C=C/c2nc(S(=O)(=O)c3ccccc3)c(N(C)C)o2)cc1,13,-2,-6,9.6*,-5,-2
C[C@@H]1CCCCO[C@H](CN(C)C(=O)C2CCCCC2)[C@H](C)CN([C@H](C)CO)C(=O)c2cc(NC(=O)c3ccncc3)ccc2O1,.,2,.,.,.,.
CN(C)C(=O)CCc1nc(-c2ccc(C(C)(C)C)cc2)no1,5,-3,2,11*,3,5.3*
C[C@H]1CN([C@@H](C)CO)C(=O)c2cc(C#Cc3ccccc3F)cnc2O[C@H]1CN(C)C(=O)C1CCCCC1,.,4,.,.,.,.
C[C@@H]1CCCCO[C@@H](CN(C)S(=O)(=O)c2cn(C)cn2)[C@H](C)CN([C@@H](C)CO)C(=O)c2cc(NC(=O)NC3CCCCC3)ccc2O1,.,-1,.,.,.,.
CCc1nnc(N/N=C\c2ccc(OC(C)=O)c(OC)c2)n1N,6,-4,-5,8.6*,-2,2
C[C@H](CO)N1C[C@H](C)[C@@H](CN(C)C(=O)c2ccc(N3CCN(C)CC3)cc2)OCc2cn(nn2)CCCC1=O,5,-7,-12,-2,.,.
Cc1ccccc1NC(=O)c1onc2c1CCCC2,2,27,13,8.2*,7,8.1*
CC(C)NC(=O)N(C)C[C@H]1Oc2ccc(NS(=O)(=O)c3cccs3)cc2C(=O)N([C@@H](C)CO)C[C@@H]1C,.,3,.,.,.,.
CCOC(=O)c1ccc(Nc2nc(C)cc(C)n2)cc1,2,39,0,-3,.,.
Cc1c(Cl)cnc(NC(=O)COC(=O)CCc2nc3ccccc3s2)c1Cl,-2,-5,1,9.3*,-2,0
Clc1ccc2nc(-c3cccc(Br)c3)c(Cc3ccsc3)n2c1,-6,30,8,8.9*,4,1
COCC#Cc1cnc2c(c1)C(=O)N([C@@H](C)CO)C[C@@H](C)[C@H](CN(C)C(=O)CN1CCOCC1)O2,.,-1,.,.,.,.
CC(C)C#Cc1cnc2c(c1)C(=O)N([C@@H](C)CO)C[C@@H](C)[C@H](CN(C)C(=O)Nc1ccccc1)O2,.,3,.,.,.,.
Brc1ccccc1OCCCCCN1CCOCC1,9,.,3,10*,1,5
O=C(N/N=C/c1ccc(-c2ccc([N+](=O)[O-])cc2)o1)c1cccnc1,11,.,-11,-3,.,.
CCC(=O)N(C)C[C@H]1Oc2ncc(-c3ccccc3OC)cc2C(=O)N([C@@H](C)CO)C[C@H]1C,.,3,.,.,.,.
C/C(=N\NC(=O)c1nn(C)cc1Cl)c1ccncc1,2,.,-4,9.5*,0,-1
NC(=O)c1ncn([C@@H]2O[C@H](CNCc3cc(Br)ccc3OCc3ccccc3)[C@@H](O)[C@H]2O)n1,11,-1,4,16*,-5,0
CCc1nnc(NC(=O)CSc2ccc(-c3nc4ccc(C)cc4[nH]3)cn2)s1,-3,.,-6,8.7*,8.4*,12*
O=C(NCCCCCCNC(=O)c1ccccc1O)c1ccccc1O,10,6,-2,-1,.,.
COC(=O)C[C@H]1CC[C@@H]2[C@H](COC[C@@H](O)CN2CCC(F)(F)F)O1,.,-4,.,.,.,.
COc1cc(NC(=O)C2CCCCC2)c(OC)cc1NC(=O)c1ccco1,-5,-3,14,-2,.,.
